The source made the active and inactive calls. The calls are words filed in the database; no cut-off is given here.
Legend:
Rattus norvegicus [1] = assay: Induction of catalepsy in ip dosed rat after 60 min by crossed-leg position test; assay type: functional; settings: 1 h
Outline: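 Rats dosed i.p. (10 mL/kg; doses as free base), seven per dose. From 60 min, hind limbs crossed over the ipsilateral forelimbs and time held recorded, up to 30 s. Repeated at 3 and 6 min and the three trials averaged. Incidence taken as catalepsy lasting 30 s.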

Rattus norvegicus [2] = assay: Normalizing effect on methylphenidate-induced behaviours in ip dosed rat after 30 min; assay type: functional; settings: for ED50: 0.5 h
Outline: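 Rats given methylphenidate 40 mg/kg i.p. plus compound i.p. (10 mL/kg; doses as free base), seven per dose. Over 10 min starting 30 min after injection, locomotion, rearing, sniffing, gnawing and licking scored in 10 s observations repeated 10 times. Normalization judged against saline and methylphenidate controls.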

D(2) dopamine receptor = D(2) dopamine receptor (Rattus norvegicus, UniProt P61169); assay: Displacement of [3H]YM-09151-2 from rat striatum D2 receptor
D(2) dopamine receptor, sequence (P61169 whole entry): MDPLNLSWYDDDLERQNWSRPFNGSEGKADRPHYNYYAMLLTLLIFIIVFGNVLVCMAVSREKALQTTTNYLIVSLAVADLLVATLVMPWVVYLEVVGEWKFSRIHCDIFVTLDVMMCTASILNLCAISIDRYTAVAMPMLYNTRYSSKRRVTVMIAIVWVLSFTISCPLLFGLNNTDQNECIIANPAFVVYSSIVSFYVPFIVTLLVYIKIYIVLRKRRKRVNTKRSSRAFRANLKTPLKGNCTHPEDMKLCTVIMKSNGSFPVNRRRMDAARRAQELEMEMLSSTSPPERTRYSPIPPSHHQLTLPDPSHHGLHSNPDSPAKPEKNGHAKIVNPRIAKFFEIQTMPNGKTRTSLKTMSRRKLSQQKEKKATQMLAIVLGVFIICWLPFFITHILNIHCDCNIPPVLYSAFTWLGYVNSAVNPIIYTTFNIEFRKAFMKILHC

[3] = target: T1, 5-hydroxytryptamine receptor 1A (Rattus norvegicus, UniProt P19327); assay: Displacement of [3H]OH-DPAT from rat cortex 5HT1A receptor
T1 sequence (P19327 whole entry): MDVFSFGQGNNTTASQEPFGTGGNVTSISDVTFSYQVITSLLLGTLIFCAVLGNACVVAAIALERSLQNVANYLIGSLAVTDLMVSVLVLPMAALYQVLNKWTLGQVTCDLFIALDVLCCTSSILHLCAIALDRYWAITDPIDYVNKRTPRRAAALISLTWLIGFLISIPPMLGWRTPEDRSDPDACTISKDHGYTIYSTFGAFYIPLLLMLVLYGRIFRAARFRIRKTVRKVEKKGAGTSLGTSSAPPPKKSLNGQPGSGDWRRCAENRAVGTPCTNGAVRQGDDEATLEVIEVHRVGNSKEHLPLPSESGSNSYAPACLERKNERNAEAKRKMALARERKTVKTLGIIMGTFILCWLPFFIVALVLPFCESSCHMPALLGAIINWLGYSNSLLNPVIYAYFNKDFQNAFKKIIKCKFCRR

[4] = target: T2, 5-hydroxytryptamine receptor 1A (Homo sapiens) (UniProt P08908); assay: Agonist activity at human 5HT1A receptor in HeLa cells assessed as stimulation of [35S]GTPgammaS binding relative to serotonin; assay type: functional, cell-based
T2 sequence (whole entry): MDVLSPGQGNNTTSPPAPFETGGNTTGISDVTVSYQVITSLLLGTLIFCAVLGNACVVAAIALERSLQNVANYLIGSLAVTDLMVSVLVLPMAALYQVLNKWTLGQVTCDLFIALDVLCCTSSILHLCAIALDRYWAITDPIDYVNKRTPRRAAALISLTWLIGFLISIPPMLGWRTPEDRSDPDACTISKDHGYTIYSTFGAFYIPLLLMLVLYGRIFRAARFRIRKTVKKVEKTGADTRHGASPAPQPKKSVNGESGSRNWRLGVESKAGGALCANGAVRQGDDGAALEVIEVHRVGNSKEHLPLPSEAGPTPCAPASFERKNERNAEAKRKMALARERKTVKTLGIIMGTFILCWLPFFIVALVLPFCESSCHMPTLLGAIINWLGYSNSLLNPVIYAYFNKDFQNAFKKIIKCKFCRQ
Outline: (§1)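 Membranes from HeLa cells expressing human 5-HT1A, prepared by homogenisation and 40 000 g spins in Hepes/EDTA, incubated with compound 1 h at 30 °C. [35S]GTPγS added at 0.1 nM final, then 30 min at 30 °C. Filtration and scintillation counting. Six concentrations from 10^-10 to 10^-5 M, triplicate, three experiments.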

[5] = target: T3, 5-hydroxytryptamine receptor 1A (Homo sapiens, UniProt P08908); assay: Agonist activity at human 5HT1A receptor in HeLa cells assessed as stimulation of [35S]GTP-gamma-S binding; assay type: functional, cell-based; outline: as §1
T3 sequence (P08908 whole entry): T2 sequence (whole entry)

[6] = target: 5-hydroxytryptamine receptor 2A (Rattus norvegicus, UniProt P14842); assay: Displacement of [3H]ketanserin from rat cortex 5HT2A receptor
5-hydroxytryptamine receptor 2A, sequence (P14842 whole entry): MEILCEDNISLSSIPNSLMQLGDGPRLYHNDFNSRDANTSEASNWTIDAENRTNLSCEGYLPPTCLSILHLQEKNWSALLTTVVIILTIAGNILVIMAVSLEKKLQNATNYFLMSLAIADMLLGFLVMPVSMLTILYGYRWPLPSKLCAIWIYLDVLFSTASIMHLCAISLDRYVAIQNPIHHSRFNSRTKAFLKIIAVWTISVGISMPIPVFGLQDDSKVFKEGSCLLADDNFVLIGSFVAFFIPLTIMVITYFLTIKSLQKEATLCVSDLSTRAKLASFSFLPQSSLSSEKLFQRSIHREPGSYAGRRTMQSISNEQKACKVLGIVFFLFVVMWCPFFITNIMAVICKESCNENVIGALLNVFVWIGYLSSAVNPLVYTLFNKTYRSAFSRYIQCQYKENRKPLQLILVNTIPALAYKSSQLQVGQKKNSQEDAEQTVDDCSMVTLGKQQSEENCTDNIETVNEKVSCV

[7] = target: D(2) dopamine receptor (Rattus norvegicus) (UniProt P61169)
D(2) dopamine receptor (Rattus norvegicus), sequence (P61169 whole entry): as the sequence (P61169 whole entry) above

Rattus norvegicus [8] = assay: Induction of lower lip retraction in ip dosed rat after 15 min; assay type: functional; settings: 0.25 h
Outline: (§2)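 Rats given compound i.p. (10 mL/kg; doses as free base), five per dose, observed individually for 10 min from 15 min post-injection. LLR scored present if uninterrupted for ≥3 s, in 10 cycles; response was ≥1 positive score. FBP scored present only if seen over the whole period.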

Rattus norvegicus [9] = assay: Induction of forepaw treading in rat at 40 mg/kg, ip; assay type: functional, organism-based; set-up: dose 40 mg/kg
Rattus norvegicus [10] = assay: Induction of flat body posture in ip dosed rat after 15 min; assay type: functional; settings: 0.25 h; outline: as §2
Rattus norvegicus [11] = assay: Ratio of ED50 for LLR induction to ED50 for normalization in ip dosed rat; assay type: functional
Rattus norvegicus [12] = assay: Ratio of ED50 for catalepsy induction to ED50 for normalization in ip dosed rat; assay type: functional

## O=C(CCCN1CCC(O)(c2ccc(Cl)cc2)CC1)c1ccc(F)cc1 [HALOPERIDOL]
Rattus norvegicus [1]
  ED50: 0.3 mg/kg
Rattus norvegicus [2]
  ED50: 0.31 mg/kg

## CC1(C)Oc2cccc(OCCNCc3cccc(C4=CCCC4)c3)c2O1
D(2) dopamine receptor
  Ki: 1.23 nM
[3]
  Ki: 9.55 nM
Rattus norvegicus [2]
  Activity: Active
[4]
  Emax: 90.6%
[5]
  EC50: 24.5 nM

## CC(C)Oc1ccccc1OCCNCc1cccc(C2=CCCCC2)c1
D(2) dopamine receptor
  Ki: 1.55 nM
[3]
  Ki: 12.3 nM
[4]
  Emax: 69.8%
[6]
  Ki: 191 nM
[5]
  EC50: 46.8 nM

## CC(C)Oc1ccccc1OCCNCc1cccc(C2=CCCC2)c1
D(2) dopamine receptor
  Ki: 0.501 nM
[3]
  Ki: 29.5 nM
[4]
  Emax: 54%
[6]
  Ki: 646 nM
[5]
  EC50: 69.2 nM

## C1=C(c2cncc(CNCCOc3cccc4c3OC3(CC3)C4)c2)CCC1
D(2) dopamine receptor
  Ki: 0.447 nM
[3]
  Ki: 3.63 nM
Rattus norvegicus [2]
  Activity: Active
[4]
  Emax: 78.5%
[5]
  EC50: 2.63 nM

## CC1(C)COc2c(OCCNCc3cccc(C4=CCCC4)c3)cccc21
D(2) dopamine receptor
  Ki: 0.813 nM
[3]
  Ki: 42.7 nM
Rattus norvegicus [2]
  Activity: Active
[4]
  Emax: 72.4%
[5]
  EC50: 112 nM

## C1=C(c2cccc(CNCCOc3cccc4c3OCO4)c2)CCC1
D(2) dopamine receptor
  Ki: 2.57 nM
[3]
  Ki: 20.9 nM
[4]
  Emax: 70.7%
[5]
  EC50: 135 nM

## CC1(C)Cc2cccc(OCCNCc3cncc(C4=CCCC4)c3)c2O1
[7]
  pKb: 9.29
Rattus norvegicus [8]
  ED50: 1.8 mg/kg
Rattus norvegicus [9]
  Activity: inactive
D(2) dopamine receptor
  Ki: 0.275 nM
Rattus norvegicus [1]
  ED50: > 40 mg/kg
Rattus norvegicus [10]
  ED50: 4.7 mg/kg
[3]
  Ki: 0.955 nM
Rattus norvegicus [2]
  ED50: 0.29 mg/kg
Rattus norvegicus [11]
  Ratio ED50: 6.2
[4]
  Emax: 72.4%
[5]
  EC50: 2.88 nM
Rattus norvegicus [12]
  Ratio ED50: >137

## C1=C(c2cccc(CNCCOc3cccc4c3OCCO4)c2)CCC1
D(2) dopamine receptor
  Ki: 0.776 nM
[3]
  Ki: 1.7 nM
Rattus norvegicus [2]
  Activity: Active
[4]
  Emax: 68.9%
[5]
  EC50: 6.46 nM

## CC(C)Oc1ccccc1OCCNCc1cccc(-c2ccco2)c1
D(2) dopamine receptor
  Ki: 0.339 nM
[3]
  Ki: 67.6 nM
[6]
  Ki: 372 nM
[5]
  EC50: > 10000 nM

## CC1(C)Cc2cccc(OCCNCc3cccc(C4=CCCC4)c3)c2O1
[7]
  pKb: 8.29
Rattus norvegicus [8]
  ED50: 8.3 mg/kg
Rattus norvegicus [9]
  Activity: inactive
D(2) dopamine receptor
  Ki: 0.417 nM
Rattus norvegicus [1]
  ED50: > 40 mg/kg
Rattus norvegicus [10]
  ED50: 32 mg/kg
[3]
  Ki: 5.75 nM
Rattus norvegicus [2]
  ED50: 1.1 mg/kg
Rattus norvegicus [11]
  Ratio ED50: 7.5
[4]
  Emax: 85.6%
[5]
  EC50: 10 nM
Rattus norvegicus [12]
  Ratio ED50: >36

## CC(C)Oc1ccccc1OCCNCc1cccc(-c2ccsc2)c1
D(2) dopamine receptor
  Ki: 0.275 nM
[3]
  Ki: 34.7 nM
[4]
  Emax: 47.7%
[6]
  Ki: 347 nM
[5]
  EC50: 67.6 nM

## O=c1[nH]c2cccc(N3CCN(Cc4cccc(-c5ccccc5)c4)CC3)c2o1 [BIFEPRUNOX]
D(2) dopamine receptor
  Ki: 1.55 nM
[3]
  Ki: 64.6 nM
[4]
  Emax: 60.8%
[6]
  Ki: 3310 nM
[5]
  EC50: 324 nM

## CC(C)Oc1ccccc1OCCNCc1cccc(C2CCCC2)c1
D(2) dopamine receptor
  Ki: 0.562 nM
[3]
  Ki: 16.6 nM
[4]
  Emax: 71.2%
[6]
  Ki: 302 nM
[5]
  EC50: 195 nM

## C1=C(c2cccc(CNCCOc3cccc4c3OC3(CC3)C4)c2)CCC1
D(2) dopamine receptor
  Ki: 1.12 nM
[3]
  Ki: 6.17 nM
Rattus norvegicus [2]
  Activity: Active
[4]
  Emax: 93.8%
[5]
  EC50: 33.9 nM

## Fc1ccc(-c2cncc(CNC[C@H]3CCc4ccccc4O3)c2)cc1 [SARIZOTAN]
D(2) dopamine receptor
  Ki: 19.1 nM
[3]
  Ki: 2.24 nM
[4]
  Emax: 66.5%
[6]
  Ki: 2140 nM
[5]
  EC50: 77.6 nM

## Fc1ccc(-c2cncc(CN3CCN(c4cccc5c4OCCO5)CC3)c2)cc1 [ADOPRAZINE]
[7]
  pKb: 7.81
Rattus norvegicus [8]
  ED50: 0.32 mg/kg
Rattus norvegicus [1]
  ED50: > 40 mg/kg
Rattus norvegicus [10]
  ED50: 1.7 mg/kg
[3]
  Ki: 2.29 nM
Rattus norvegicus [2]
  ED50: 1.4 mg/kg
[4]
  Emax: 45.3%
[6]
  Ki: 724 nM
[5]
  EC50: 5.89 nM

## CC(C)Oc1ccccc1OCCNCc1cccc(-c2cccs2)c1
D(2) dopamine receptor
  Ki: 0.562 nM
[3]
  Ki: 46.8 nM
[6]
  Ki: 562 nM
[5]
  EC50: > 10000 nM

## CC(C)Oc1ccccc1OCCNCc1cccc(C2=CCCCCC2)c1
D(2) dopamine receptor
  Ki: 3.09 nM
[3]
  Ki: 22.9 nM
[4]
  Emax: 86.5%
[6]
  Ki: 1050 nM
[5]
  EC50: 1550 nM

## CC(C)Oc1ccccc1OCCNCc1cccc(-c2ccccc2)c1
D(2) dopamine receptor
  Ki: 0.195 nM
[3]
  Ki: 26.3 nM
[4]
  Emax: 73.9%
[6]
  Ki: 724 nM
[5]
  EC50: 1410 nM

## CC(C)Oc1ccccc1OCCNCc1cccc(C2CC2)c1
D(2) dopamine receptor
  Ki: 0.603 nM
[3]
  Ki: 61.7 nM
[6]
  Ki: 110 nM
[5]
  EC50: > 10000 nM

## CCCN(CCC)C1CCc2cccc(O)c2C1 (stereo unspecified) [8-OH-DPAT]
Rattus norvegicus [8]
  ED50: 0.09 mg/kg
Rattus norvegicus [1]
  ED50: > 10 mg/kg
Rattus norvegicus [10]
  ED50: 0.28 mg/kg
Rattus norvegicus [2]
  ED50: > 10 mg/kg
[4]
  Emax: 82%

## CCC1(C)Cc2cccc(OCCNCc3cccc(C4=CCCC4)c3)c2O1 (stereo unspecified)
D(2) dopamine receptor
  Ki: 11.5 nM
[3]
  Ki: 5.5 nM
Rattus norvegicus [2]
  Activity: Active
[4]
  Emax: 77.7%
[5]
  EC50: 32.4 nM
